RORA inh: inhibitors of human nuclear receptor RORA; inhibition, % at 10 µM; P35398; CHO-K1 Gal4-RORA LBD luciferase reporter, luminescence; actives 0.43% (n = 65,000);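 active means inhibition above the mean of all tested compounds plus 3 SD, cut at about 52% in these data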
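Test system: CHO-K1 cells with Gal4-hRORA LBD fusion and pG5-luc reporter | Timing: 20 h compound treatment, 37 °C | Detection: Luminescence from basal luciferase reporter expression | Read-out basis: % inhibition of basal luciferase versus +RORA/-RORA DMSO controls | Repeats: One measurement per compound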
Hits are given with their value; - = inactive. The entries come from a sample that favours hits as a whole.

SMILES	RORA inh
c1ccc(-c2noc(CN3CCN(c4ccccc4)CC3)n2)cc1	-
CCCCOCCCNC(=O)c1c(-c2ccccc2)noc1C	-
COc1ccc(S(=O)(=O)NCc2ccco2)cc1-c1nnc2c3ccccc3c(C)nn12	-
O=C(OCc1c(F)cccc1Cl)c1cnccn1	-
N#CN=C1SCCS1	-
O=C(Nc1ccc(N2CCOCC2)c(Cl)c1)C1CCCCC1	-
O=C(NCCOc1ccccc1)c1ccc2c(c1)OCO2	63
CS(=O)(=O)Nc1ccc(S(=O)(=O)NCCc2ccccc2)cc1	-
CSCCC(CO)NC(=O)OCc1ccccc1 (stereo unspecified)	-
Brc1cccc(C2CC(c3ccccc3)n3nnnc3N2)c1 (stereo unspecified)	-
O=C(CSc1nnc(NC(=O)CN2CCOCC2)s1)Nc1ccccc1	-
CC1CCN(c2nc3ccc(C(=O)O)cc3s2)CC1	92
CCc1nnc2sc(-c3ccc(NC(=O)c4ccc5c(c4)OCCO5)cc3)nn12	-
c1ccc(-c2onc3cc4c(cc23)OCCO4)cc1	-
O=C(CCCNS(=O)(=O)c1cccc2nsnc12)NCc1ccc(F)cc1	-
c1ccc(-c2cccc(-c3ccccn3)n2)nc1	64.2
O=C(NCC1CCCO1)c1ccc2nc(N3CCCCC3)sc2c1 (stereo unspecified)	-
NC(=O)c1ccc(NC(=O)CCCc2nc(-c3ccccc3Cl)no2)cc1	-
NC(=O)CS(=O)(=O)c1nc2ccccc2n1Cc1ccccc1F	-
O=C(CCN1c2ccccc2Sc2ccccc21)OCC(=O)N1CCN(C(=O)c2ccco2)CC1	-
CCc1c(C)nc2cc(-c3ccc(OC)cc3)[nH]n2c1=O	-
Cc1nc(NC(C)c2ccccc2)c2oc3ccccc3c2n1 (stereo unspecified)	58
Cc1ccc(CS(=O)(=O)CCC(=O)NCCCN2CCCC2=O)cc1	-
NC(=O)CSc1nnc(Cc2ccc3c(c2)OCO3)n1C1CCCCC1	-
CCC(C)[C@H](N)c1nnc(SCc2cccc(F)c2)o1 (stereo partly specified)	-
SMILES	RORA inh
CCCC(=O)Nc1ccc(C(=O)N2CCCC2)cc1	-
O=C(c1ccc(Cn2c(=O)[nH]c3ccccc3c2=O)cc1)N1CCN(c2ccccc2)CC1	-
CCS(=O)(=O)n1nc(-c2ccccc2)cc1N	-
Cc1ccc(S(=O)(=O)N(CC(=O)N2CCCC2)C2CCCCC2)cc1	-
COc1nc(C)ccc1-c1noc(-c2ccccn2)n1	-
CC1CCc2c(sc3nc(SCc4nc(-c5ccccc5)no4)n(C)c(=O)c23)C1 (stereo unspecified)	-
COc1ccc(-c2csc(N3CCOCC3)n2)cc1OC	-
Cn1cccc1Cc1nnc(SCC(=O)Nc2ccc(F)cc2)n1CCc1ccccc1	-
O=C(c1cc(-c2cccs2)on1)N1CCCc2ccccc21	-
COc1ccc(/C=N\n2nnc3ccccc32)cc1	74.4
O=C(Nc1ccc(-c2noc(CCc3ccccc3)n2)cc1)c1ccco1	-
Cc1cc(/C=N/n2cnnc2)c(C)n1-c1ccc(OCc2ccc(F)cc2)cc1	70
CCc1ccc(-c2nc(CSCC(=O)NCCCN3CCCC3=O)c(C)o2)cc1	74.0
Cn1cc(Cl)c(-c2nc3ccccc3[nH]2)n1	-
Cc1ccc(-c2nc(CS(=O)(=O)CC(=O)N3CC(C)CC(C)C3)c(C)o2)cc1 (stereo unspecified)	-
Cc1ccc(C(=O)CN2CCC(NC(=O)C3CCCCC3)CC2)cc1	-
Nc1c(C(=O)Nc2ccc(Cl)cc2)oc2ccccc12	-
CCOc1nc(-c2ccccc2)ccc1-c1noc(COC)n1	-
CC(C)OC(=O)CSc1nnnn1-c1ccc2c(c1)OCCO2	-
O=C(NC1CCCC1)C1C2C=CC(C2)C1C(=O)N1CCOCC1 (stereo unspecified)	-
COc1ccc(-c2noc(CCCC(=O)O)n2)cc1	68.3
CCS(=O)(=O)N1CCC(C(=O)NCCCN2CCCC2)CC1	-
Oc1c(CN2CCCCC2)cc(COCc2ccccc2)c2cccnc12	52.6
CCOC(=O)Cn1c(CCC(=O)O)ccc1-c1ccc(F)cc1	-
COCc1nc(-c2ccc(-c3ccccc3)nc2OC)no1	-
SMILES	RORA inh
COCCn1nnnc1C(c1ccc(OC)cc1)N1CCN(c2ccccc2F)CC1 (stereo unspecified)	-
Cc1cccc(C)c1OCc1nnc(SCC(=O)Nc2ccccc2F)o1	-
COc1cc(C(=O)NC2=NCCS2)ccc1OCc1c(C)noc1C	-
Cc1ccc(C2=Nc3ccccc3NC(C)(c3ccc(C)o3)C2)o1 (stereo unspecified)	-
Cc1cc(C)nc(SCC(=O)Nc2ccc(N3CCOCC3)c(Cl)c2)n1	53
Cc1ccccc1NC(=O)N1CCCC(c2nc(-c3ccc(F)cc3)no2)C1 (stereo unspecified)	-
Cc1cc(C(=O)CSc2nc3ccccc3[nH]2)c(C)n1C	-
CN(C)Cc1cc(C(C)(C)c2cc(CN(C)C)c(O)c(CN(C)C)c2)cc(CN(C)C)c1O	-
O=c1c2ccccc2cnn1-c1nc2ccccc2s1	90.0
Cc1nn(-c2nc3ccccc3s2)c(N)c1Sc1ccc(F)cc1	-
